≈ marks a conversion by molar mass, not a printed value. Calls of active or inactive are those of the source. The rule behind the calls is not given here.
Key:
[1] = tested on: Enterococcus faecium; assay: Antibacterial activity against vancomycin-resistant Enterococcus faecium B42762; assay type: functional
Method in brief: (§1)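 Broth microdilution per CLSI with modified incubation. Log-phase cultures in cation-adjusted Mueller-Hinton broth, seeded at 1 x 10^5 CFU/ml. Compounds from DMSO stocks, 1% DMSO final. Incubated 37°C, 16 to 20 h, shaken. Growth read as OD600. MIC is the lowest concentration with no apparent growth. Run in quadruplicate; highest value reported.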

[2] = tested on: Escherichia coli; assay: Antibacterial activity against Escherichia coli J53; assay type: functional
[3] = tested on: Bacillus subtilis; assay: Inhibition of DNA synthesis in Bacillus subtilis BD54; assay type: functional, organism-based
Method in brief: (§2)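 B. subtilis BD54 grown to log phase in C plus 50 medium; compound in DMSO added with [8-3H]adenine at time zero, at 5x or 1x MIC; samples over time. DNA = alkali-insensitive TCA-insoluble label; RNA = total TCA-insoluble minus DNA. Effect judged against diluent-control incorporation.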

[4] = tested on: Enterococcus faecalis; assay: Antibacterial activity against Enterococcus faecalis 29212; assay type: functional; method in brief: as §1
[5] = tested on: Streptococcus pneumoniae; assay: Antibacterial activity against penicillin-resistant Streptococcus pneumoniae 700671; assay type: functional
Method in brief: (§3)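 Streptococci tested by CLSI broth microdilution in Mueller-Hinton broth with 5% defibrinated horse blood, log-phase inoculum at 1 x 10^5 CFU/ml. Incubated 37°C with shaking, 16 to 20 h, in 5% humidified CO2. Compounds at 1% DMSO final. MIC is the lowest concentration without growth by OD600. Quadruplicate; highest MIC reported.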

[6] = tested on: Escherichia coli; assay: Antibacterial activity against ciprofloxacin-resistant Escherichia coli XL1-Blue; assay type: functional; method in brief: as §1
[7] = tested on: Staphylococcus aureus; assay: Antibacterial activity against Staphylococcus aureus 25923; assay type: functional; method in brief: as §1
[8] = tested on: Streptococcus pneumoniae; assay: Antibacterial activity against Streptococcus pneumoniae 49619; assay type: functional; method in brief: as §3
[9] = tested on: Enterococcus faecium; assay: Antibacterial activity against Enterococcus faecium 19434; assay type: functional; method in brief: as §1
[10] = tested on: Staphylococcus aureus; assay: Antibacterial activity against Staphylococcus aureus Smith in presence of 10% FCS; assay type: functional
[11] = tested on: Staphylococcus aureus; assay: Antibacterial activity against ciprofloxacin-resistant Staphylococcus aureus Smith; assay type: functional; method in brief: as §1
[12] = tested on: Streptococcus pyogenes; assay: Antibacterial activity against Streptococcus pyogenes 12344; assay type: functional
[13] = tested on: Bacillus thuringiensis; assay: Antibacterial activity against Bacillus thuringiensis 33679; assay type: functional
[14] = tested on: Staphylococcus aureus; assay: Antibacterial activity against HB-EMAU-resistant Staphylococcus aureus Smith; assay type: functional; method in brief: as §1
[15] = tested on: Enterococcus faecium; assay: Antibacterial activity against vancomycin-resistant Enterococcus faecium 1644; assay type: functional; method in brief: as §1
[16] = tested on: Staphylococcus aureus; assay: Antibacterial activity against Staphylococcus aureus 1081; assay type: functional; method in brief: as §1
[17] = tested on: Pseudomonas aeruginosa; assay: Antibacterial activity against Pseudomonas aeruginosa 27853; assay type: functional
[18] = tested on: Staphylococcus aureus; assay: Antibacterial activity against methicillin-resistant Staphylococcus aureus 1132; assay type: functional; method in brief: as §1
[19] = tested on: Enterococcus faecalis; assay: Antibacterial activity against vancomycin-resistant Enterococcus faecalis 51575; assay type: functional; method in brief: as §1
[20] = Cytotoxicity against human MRC5 cells; assay type: cell-based
Method in brief: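 MRC-5 human diploid fibroblasts, 4 x 10^3 cells per well, exposed to compound from DMSO stock (final 1%) in minimal essential medium with 10% fetal calf serum for 72 h at 37°C beside a DMSO-only control.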

[21] = tested on: Enterococcus faecium; assay: Antibacterial activity against vancomycin and linezolid-resistant Enterococcus faecium F118; assay type: functional; method in brief: as §1
[22] = tested on: Staphylococcus aureus; assay: Antibacterial activity against methicillin-resistant Staphylococcus aureus 1123; assay type: functional; method in brief: as §1
[23] = tested on: Streptococcus pneumoniae; assay: Antibacterial activity against penicillin-resistant Streptococcus pneumoniae 700670; assay type: functional; method in brief: as §3
[24] = tested on: Streptococcus pneumoniae; assay: Antibacterial activity against penicillin-resistant Streptococcus pneumoniae 700673; assay type: functional; method in brief: as §3
[25] = tested on: Bacillus thuringiensis; assay: Antibacterial activity against Bacillus thuringiensis 10792; assay type: functional
[26] = tested on: Enterococcus faecalis; assay: Antibacterial activity against vancomycin-resistant Enterococcus faecalis 700802; assay type: functional; method in brief: as §1
[27] = tested on: Enterococcus faecalis; assay: Antibacterial activity against vancomycin-resistant Enterococcus faecalis 51299; assay type: functional; method in brief: as §1
[28] = tested on: Streptococcus pneumoniae; assay: Antibacterial activity against penicillin-resistant Streptococcus pneumoniae 700677; assay type: functional; method in brief: as §3
[29] = tested on: Bacillus cereus; assay: Antibacterial activity against Bacillus cereus 6464; assay type: functional
[30] = tested on: Staphylococcus aureus; assay: Antibacterial activity against methicillin-resistant Staphylococcus aureus B42876; assay type: functional; method in brief: as §1
[31] = tested on: Stenotrophomonas maltophilia; assay: Antibacterial activity against Stenotrophomonas maltophilia 13637; assay type: functional
[32] = tested on: Klebsiella pneumoniae; assay: Antibacterial activity against Klebsiella pneumoniae 5657; assay type: functional
[33] = tested on: Bacillus subtilis; assay: Antibacterial activity against Bacillus subtilis BD54; assay type: functional
[34] = tested on: Bacillus subtilis; assay: Inhibition of protein synthesis in Bacillus subtilis BD54; assay type: functional, organism-based
Method in brief: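 Log-phase B. subtilis BD54 in C plus 50 medium; compound in DMSO (5x or 1x MIC) and L-[4,5-3H]leucine added together at time zero; samples taken at intervals. Protein synthesis measured as TCA-precipitable radioactivity, compared with diluent-control incorporation.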

[35] = tested on: Staphylococcus aureus; assay: Antibacterial activity against mupirocin-resistant Staphylococcus aureus 777; assay type: functional; method in brief: as §1
[36] = target: T1, DNA polymerase subunit gamma-1 (Homo sapiens, UniProt P54098); assay: Inhibition of human DNA polymerase gamma
T1 sequence (P54098 whole entry): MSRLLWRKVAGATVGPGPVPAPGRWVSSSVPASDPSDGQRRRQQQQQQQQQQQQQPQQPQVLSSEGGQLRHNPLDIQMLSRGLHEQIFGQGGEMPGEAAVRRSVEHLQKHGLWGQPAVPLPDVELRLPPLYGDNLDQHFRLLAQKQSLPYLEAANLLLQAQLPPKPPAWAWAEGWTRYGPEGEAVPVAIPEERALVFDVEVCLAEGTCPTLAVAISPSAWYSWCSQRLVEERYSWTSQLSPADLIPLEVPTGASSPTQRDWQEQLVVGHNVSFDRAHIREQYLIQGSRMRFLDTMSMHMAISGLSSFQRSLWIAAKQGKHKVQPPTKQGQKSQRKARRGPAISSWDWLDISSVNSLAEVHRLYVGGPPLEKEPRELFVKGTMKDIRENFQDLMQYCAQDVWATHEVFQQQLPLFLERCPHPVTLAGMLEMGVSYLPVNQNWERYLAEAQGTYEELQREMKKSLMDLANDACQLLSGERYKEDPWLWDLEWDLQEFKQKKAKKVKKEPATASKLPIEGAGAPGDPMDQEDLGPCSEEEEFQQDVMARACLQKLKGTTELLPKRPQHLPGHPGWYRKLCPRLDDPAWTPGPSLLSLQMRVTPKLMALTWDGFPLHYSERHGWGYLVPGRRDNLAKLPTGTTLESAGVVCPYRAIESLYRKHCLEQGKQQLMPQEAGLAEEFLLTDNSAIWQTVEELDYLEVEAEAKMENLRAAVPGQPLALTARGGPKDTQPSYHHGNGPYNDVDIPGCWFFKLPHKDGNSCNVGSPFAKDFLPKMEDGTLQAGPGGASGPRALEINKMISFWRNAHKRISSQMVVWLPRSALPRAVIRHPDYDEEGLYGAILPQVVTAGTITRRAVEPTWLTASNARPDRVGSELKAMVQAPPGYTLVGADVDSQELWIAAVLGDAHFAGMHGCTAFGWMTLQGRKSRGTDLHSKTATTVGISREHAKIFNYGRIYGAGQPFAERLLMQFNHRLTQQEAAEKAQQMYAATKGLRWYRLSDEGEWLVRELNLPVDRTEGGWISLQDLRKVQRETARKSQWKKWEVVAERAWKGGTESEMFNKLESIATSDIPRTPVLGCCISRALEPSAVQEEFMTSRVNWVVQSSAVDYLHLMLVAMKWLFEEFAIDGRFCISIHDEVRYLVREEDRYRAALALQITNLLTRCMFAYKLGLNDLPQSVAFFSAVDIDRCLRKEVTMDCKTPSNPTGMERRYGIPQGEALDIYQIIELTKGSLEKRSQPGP
Method in brief: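 Calf thymus pol alpha or human pol gamma, 0.025 to 0.06 U, added to compound dilutions in reaction mixture; 25 min at 37°C; stopped with ice-cold 10% TCA/10 mM pyrophosphate; precipitated [3H]DNA collected on filters and counted. Ki values for dGTP-competitive inhibitors obtained by truncated assay lacking dGTP.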

[37] = Inhibition of Bacillus subtilis gyrase
[38] = tested on: Bacillus cereus; assay: Antibacterial activity against Bacillus cereus 4342; assay type: functional
[39] = tested on: Staphylococcus aureus; assay: Antibacterial activity against HB-EMAU-resistant and ciprofloxacin-resistant Staphylococcus aureus Smith; assay type: functional; method in brief: as §1
[40] = tested on: Bacillus anthracis; assay: Antibacterial activity against Bacillus anthracis Sterne; assay type: functional
[41] = Inhibition of Bacillus subtilis topoisomerase 4
[42] = tested on: Staphylococcus aureus; assay: Antibacterial activity against Staphylococcus aureus Smith 13709; assay type: functional; method in brief: as §1
[43] = tested on: Streptococcus pneumoniae; assay: Antibacterial activity against penicillin-resistant Streptococcus pneumoniae 700674; assay type: functional; method in brief: as §3
[44] = tested on: Staphylococcus aureus; assay: Antibacterial activity against methicillin-resistant Staphylococcus aureus 1094; assay type: functional; method in brief: as §1
[45] = tested on: Staphylococcus aureus; assay: Antibacterial activity against mupirocin-sensitive Staphylococcus aureus 2529; assay type: functional
[46] = tested on: Bacillus subtilis; assay: Inhibition of RNA synthesis in Bacillus subtilis BD54; assay type: functional, organism-based; method in brief: as §2

## CCc1cc(Nc2cc(=O)n(CCCCO)c(=O)[nH]2)ccc1C
[1]
  MIC: 5 µg/mL (≈ 15.8 µM)
[2]
  MIC: > 80 µg/mL
[3]
  Activity: Active
[4]
  MIC: 5 µg/mL (≈ 15.8 µM)
[5]
  MIC: 2.5 µg/mL (≈ 7.88 µM)
[6]
  MIC: > 80 µg/mL
[7]
  MIC: 5 µg/mL (≈ 15.8 µM)
[8]
  MIC: 2.5 µg/mL (≈ 7.88 µM)
[9]
  MIC: 5 µg/mL (≈ 15.8 µM)
[10]
  MIC: 20 µg/mL
[11]
  MIC: 5 µg/mL (≈ 15.8 µM)
[12]
  MIC: 1.25 µg/mL (≈ 3.94 µM)
[13]
  MIC: 2.5 µg/mL (≈ 7.88 µM)
[14]
  MIC: > 80 µg/mL
[15]
  MIC: 2.5 µg/mL (≈ 7.88 µM)
[16]
  MIC: 5 µg/mL (≈ 15.8 µM)
[17]
  MIC: > 80 µg/mL
[18]
  MIC: 5 µg/mL (≈ 15.8 µM)
[19]
  MIC: 5 µg/mL (≈ 15.8 µM)
[20]
  CC50: 46 µg/mL (≈ 145 µM)
[21]
  MIC: 10 µg/mL (≈ 31.5 µM)
[22]
  MIC: 5 µg/mL (≈ 15.8 µM)
[23]
  MIC: 5 µg/mL (≈ 15.8 µM)
[24]
  MIC: 2.5 µg/mL (≈ 7.88 µM)
[25]
  MIC: 1.25 µg/mL (≈ 3.94 µM)
[26]
  MIC: 5 µg/mL (≈ 15.8 µM)
[27]
  MIC: 5 µg/mL (≈ 15.8 µM)
[28]
  MIC: 2.5 µg/mL (≈ 7.88 µM)
[29]
  MIC: 1.25 µg/mL (≈ 3.94 µM)
[30]
  MIC: 5 µg/mL (≈ 15.8 µM)
[31]
  MIC: > 80 µg/mL
[32]
  MIC: > 80 µg/mL
[33]
  MIC: 1.25 µg/mL (≈ 3.94 µM)
[34]
  Activity: inactive
[35]
  MIC: 10 µg/mL (≈ 31.5 µM)
[36]
  Ki: > 1010 µM
[37]
  IC50: > 500 µM
[38]
  MIC: 1.25 µg/mL (≈ 3.94 µM)
[39]
  MIC: > 80 µg/mL
[40]
  MIC: 2.5 µg/mL (≈ 7.88 µM)
[41]
  IC50: > 500 µM
[42]
  MIC: 5 µg/mL (≈ 15.8 µM)
[43]
  MIC: 5 µg/mL (≈ 15.8 µM)
[44]
  MIC: 5 µg/mL (≈ 15.8 µM)
[45]
  MIC: 20 µg/mL (≈ 63 µM)
[46]
  Activity: inactive
